Data from PMC6912599 (European journal of medicinal chemistry, 2018).
Where two headings read alike, the source gives them in different places.

Assays:
α1L264Tβ3γ2L receptors = α1L264Tβ3γ2L receptors (Homo sapiens, UniProt P14867+P28472, L291T); test: Direct activation of spontaneously gating α1L264Tβ3γ2L receptors in oocytes; assay type: cell-based
tadpoles [1] = test: Loss of righting reflexes; assay type: in vivo, tadpole
α1β3 GABAAR [2] = target: T1, α1β3 GABAAR (Homo sapiens, UniProt P14867+P28472); test: Voltage clamp electrophysiology of α1β3 GABAAR expressed in Xenopus oocytes; assay type: cell-based
T1 sequence (P14867 28-456): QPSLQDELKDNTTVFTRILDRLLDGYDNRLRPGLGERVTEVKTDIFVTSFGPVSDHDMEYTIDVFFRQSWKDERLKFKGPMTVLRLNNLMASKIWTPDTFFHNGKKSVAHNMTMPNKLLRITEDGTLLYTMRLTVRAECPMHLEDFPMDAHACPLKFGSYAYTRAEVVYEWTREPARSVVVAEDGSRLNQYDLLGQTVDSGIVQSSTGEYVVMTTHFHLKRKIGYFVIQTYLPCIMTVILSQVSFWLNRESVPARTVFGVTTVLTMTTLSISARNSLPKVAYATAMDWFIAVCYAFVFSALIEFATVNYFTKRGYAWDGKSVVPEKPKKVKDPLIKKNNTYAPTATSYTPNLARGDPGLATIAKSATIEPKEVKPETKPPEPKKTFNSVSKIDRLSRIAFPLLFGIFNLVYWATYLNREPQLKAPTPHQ
T1 sequence (P28472 26-473): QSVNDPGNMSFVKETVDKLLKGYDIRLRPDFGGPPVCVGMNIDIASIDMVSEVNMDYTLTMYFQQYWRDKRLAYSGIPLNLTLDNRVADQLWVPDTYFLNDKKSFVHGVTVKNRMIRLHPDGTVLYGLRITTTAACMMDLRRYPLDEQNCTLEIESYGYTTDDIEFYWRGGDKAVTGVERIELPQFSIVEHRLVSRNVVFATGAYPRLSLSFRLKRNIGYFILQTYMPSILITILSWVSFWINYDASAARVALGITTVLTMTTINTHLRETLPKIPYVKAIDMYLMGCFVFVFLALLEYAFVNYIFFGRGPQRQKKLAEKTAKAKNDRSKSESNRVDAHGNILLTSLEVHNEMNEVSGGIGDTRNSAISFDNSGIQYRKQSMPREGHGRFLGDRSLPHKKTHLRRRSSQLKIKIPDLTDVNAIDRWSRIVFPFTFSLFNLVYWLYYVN

α1β3γ2L GABAAR [3] = target: T2, α1β3γ2L GABAAR (Homo sapiens, UniProt P14867+P28472); test: Modulation of 2 nM [3H]muscimol binding to α1β3γ2L GABAAR
Target sequence in this assay (P18507 40-475, one chain of several, further chain): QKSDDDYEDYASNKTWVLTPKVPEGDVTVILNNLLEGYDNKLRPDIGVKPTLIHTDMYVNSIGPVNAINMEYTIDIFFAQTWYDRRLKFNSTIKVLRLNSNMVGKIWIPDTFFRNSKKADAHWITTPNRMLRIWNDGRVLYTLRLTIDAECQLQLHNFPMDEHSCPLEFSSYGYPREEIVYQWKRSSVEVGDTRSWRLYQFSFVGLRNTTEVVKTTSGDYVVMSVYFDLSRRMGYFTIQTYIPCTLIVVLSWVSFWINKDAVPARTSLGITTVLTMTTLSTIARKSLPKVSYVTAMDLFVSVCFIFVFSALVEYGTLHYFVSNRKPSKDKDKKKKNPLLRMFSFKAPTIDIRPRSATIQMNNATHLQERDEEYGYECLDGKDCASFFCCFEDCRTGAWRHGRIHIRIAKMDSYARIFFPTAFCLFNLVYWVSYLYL

α1β3 GABAAR [4] = target: T1, α1β3 GABAAR; test: Modulation of 2 nM [3H]muscimol binding to α1β3 GABAAR
α1β3γ2L GABAAR [5] = target: T2, α1β3γ2L GABAAR; test: Voltage clamp electrophysiology of α1β3γ2L GABAAR expressed in Xenopus oocytes; assay type: cell-based; settings: for enhancement of EC5 GABA-activated currents: 10 μM compound; for enhancement of EC5 GABA-activated currents / potentiation of EC5 GABA-activated chloride currents (up to): EC5 GABA (4 μM); for potentiation of EC5 GABA-activated chloride currents (up to): maximum concentration tested 100 μM
Target sequence in this assay (P18507 40-475 partner, one chain of several): as the sequence (P18507 40-475, one chain of several, further chain) above

α1Q242Wβ3γ2L receptors = α1Q242Wβ3γ2L receptors (Homo sapiens, UniProt P14867+P28472, Q269W); test: Electrophysiology of steroid site mutant α1Q242Wβ3γ2L receptors in oocytes; assay type: cell-based; settings: 10 μM steroid; EC5 GABA
α1Q242Wβ3γ2L receptors, sequence (P14867 28-456 Q269W, one chain of several): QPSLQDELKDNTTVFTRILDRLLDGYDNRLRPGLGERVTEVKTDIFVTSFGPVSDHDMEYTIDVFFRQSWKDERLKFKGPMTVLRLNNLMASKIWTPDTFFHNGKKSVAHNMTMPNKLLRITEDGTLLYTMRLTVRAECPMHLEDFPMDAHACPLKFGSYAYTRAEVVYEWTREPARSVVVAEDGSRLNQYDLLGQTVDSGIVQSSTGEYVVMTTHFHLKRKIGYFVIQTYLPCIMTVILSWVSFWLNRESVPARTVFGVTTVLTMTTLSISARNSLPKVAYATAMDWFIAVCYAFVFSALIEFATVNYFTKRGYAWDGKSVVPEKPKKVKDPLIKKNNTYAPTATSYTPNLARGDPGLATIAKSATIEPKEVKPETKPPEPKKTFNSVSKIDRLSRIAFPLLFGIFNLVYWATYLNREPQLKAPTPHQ
α1Q242Wβ3γ2L receptors, sequence (P18507 40-475 partner, one chain of several): as the sequence (P18507 40-475, one chain of several, further chain) above
Summary of the method: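 Female Xenopus laevis stage V oocytes were injected with up to 10 ng of α1Q242W, β3 and γ2L mRNA (1:1:3) and held ≥24 h. Two-electrode voltage clamp was run at −50 mV and 20–22°C, with ND96 (pH 7.4) superfusion at 2–3 mL/min.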

α1β3 GABAAR [6] = target: T1, α1β3 GABAAR; test: Inhibition of [3H]21-pTFDBzox-AP photolabeling of purified α1β3 GABAAR; assay type: binding; settings: for inhibition of photolabeling at high concentrations: same extent as 30 μM allopregnanolone
α1β3γ2 GABAAR = α1β3γ2 GABAAR (Homo sapiens, UniProt P14867+P28472); test: Inhibition of [3H]21-pTFDBzox-AP photolabeling of purified α1β3γ2 GABAAR; assay type: binding; settings: 30 μM; 0.8 μM [3H]21-pTFDBzox-AP
α1β3γ2 GABAAR, sequence (P18507 40-475 partner, one chain of several): as the sequence (P18507 40-475, one chain of several, further chain) above

tadpoles [7] = settings: read-out: published anesthetic EC50s; tadpole LoRR; cited from earlier work

α1L264Tβ3γ2L receptors, sequence (P18507 40-475, one chain of several): as the sequence (P18507 40-475, one chain of several, further chain) above
α1L264Tβ3γ2L receptors, sequence (P14867 28-456 L291T, one chain of several): as the sequence (P14867 28-456 Q269W, one chain of several) above, with W242Q, L264T counted along it

## 21-[4-(3-(Trifluoromethyl)-3H-diazirin-3-yl)benzoxy]allopregnanolone [21-pTFDBzox-AP]
α1L264Tβ3γ2L receptors; 2 μM, no GABA
  current elicited as % of the maximal GABA response: approximately 21%
  direct increase of inward current in the absence of GABA: about 50%
Tadpoles [1]; 2.5 or 10 μM 21-pTFDBzox-AP
  antagonism of alphaxalone's anesthetic action: no significant antagonism
Tadpoles [1]; tadpoles exposed to 1, 2, 3 and 10 μM
  Loss of righting reflexes (LoRR): No LoRR
α1β3 GABAAR [2]; 10 μM compound, EC10 GABA (1 μM)
  enhancement of EC10 GABA-activated currents: 2.1± 0.4 fold
α1β3 GABAAR [2]; EC10 GABA, Hill slope constrained to 1.7
  fitted maximal enhancement ratio: 2.1 ± 0.4
α1β3γ2L GABAAR [3]; detergent/lipid micelles
  Hill coefficient nH of [3H]muscimol binding enhancement: 1.15 ± 0.36
  maximal enhancement of [3H]muscimol binding: 135 ± 1%
α1β3γ2L GABAAR [3]; membranes
  Hill coefficient nH of [3H]muscimol binding enhancement: 1.09 ± 0.22
  maximal enhancement of [3H]muscimol binding: 199 ± 30%
α1β3 GABAAR [4]; detergent/lipid micelles
  Hill coefficient nH of [3H]muscimol binding enhancement: 1.45 ± 0.51
  maximal enhancement of [3H]muscimol binding: 172 ± 6%
α1β3 GABAAR [4]; membranes
  Hill coefficient nH of [3H]muscimol binding enhancement: 1.71 ± 0.10
  maximal enhancement of [3H]muscimol binding: 271 ± 7%
α1β3γ2L GABAAR [5]; 5 μM
  effect on GABA EC50: did not reduce the GABA EC50
α1β3γ2L GABAAR [5]
  enhancement of EC5 GABA-activated currents: 2.6 ± 0.3 fold
α1β3γ2L GABAAR [5]; EC5 GABA, Hill slope constrained to 1.7
  fitted maximal enhancement ratio: 2.6 ± 0.3
α1Q242Wβ3γ2L receptors
  positive modulation in α1Q242W mutant receptors: eliminated positive modulation

## CC(=O)[C@H]1CC[C@H]2[C@@H]3CC4(N=N4)[C@H]4C[C@H](O)CC[C@]4(C)[C@H]3C(=O)C[C@]12C [6-azi-OAP, 6-Azi-3α-hydroxy-5α-pregnane-11,20-dione]
α1β3 GABAAR [2]; 15 μM, not shown
  effect on GABA dose-response curves compared with α1β3γ2L: similar
α1β3γ2L GABAAR [3]; α1β3γ2 GABAARs
  Hill coefficient nH of [3H]muscimol binding enhancement: 1.3 ± 0.15
  efficacy of modulation of [3H]muscimol binding: 330 ± 9%
α1β3γ2L GABAAR [5]; 15 μM 6-azi-OAP
  decrease of GABA EC50: approximately 3 fold
α1β3γ2L GABAAR [5]
  potentiation of EC5 GABA-activated chloride currents (up to): 10.1 ± 0.67 fold

## CC(=O)[C@H]1CC[C@H]2[C@@H]3CC4(N=N4)[C@@H]4C[C@H](O)CC[C@]4(C)[C@H]3C(=O)C[C@]12C [6-azi-OP, 6-Azi-3α-hydroxy-5β-pregnane-11,20-dione]
α1β3γ2L GABAAR [3]; α1β3γ2 GABAARs
  Hill coefficient nH of [3H]muscimol binding enhancement: 1.6 ± 0.1
  efficacy of modulation of [3H]muscimol binding: 241 ± 3%
α1β3γ2L GABAAR [5]
  potentiation of EC5 GABA-activated chloride currents (up to): 8.0 ± 1.4 fold

## C=CC[C@@]1(c2cccc(C3(C(F)(F)F)N=N3)c2)C(=O)NC(=O)N(C)C1=O [R-mTFD-MPAB]
α1β3 GABAAR [6]; 60 μM
  inhibition of photolabeling: no inhibition

## C[C@]12CC[C@@H](O)C[C@@H]1CC[C@@H]1[C@@H]2CC[C@]2(C)[C@@H](C(=O)CO)CC[C@@H]12 [THDOC, 5α-pregnan-3α, 21-diol-20-one, reference compound]
α1β3 GABAAR [6]
  inhibition of photolabeling at high concentrations: 60%
α1β3γ2L GABAAR [5]
  enhancement of EC5 GABA-activated currents: 16 ± 2.1 fold
α1Q242Wβ3γ2L receptors
  positive modulation in α1Q242W mutant receptors: eliminated positive modulation

## CC(=O)[C@H]1CC[C@H]2[C@@H]3CC[C@H]4C[C@H](O)CC[C@]4(C)[C@H]3CC[C@]12C [allopregnanolone, 5α-pregnan-3α-ol-20-one]
α1β3γ2 GABAAR
  reduction of β subunit photolabeling: 70%
α1β3 GABAAR [6]; 30 μM, 0.8 μM [3H]21-pTFDBzox-AP
  reduction of β subunit photolabeling: 60%

## CC(=O)[C@H]1CC[C@H]2[C@@H]3CC[C@H]4C[C@H](O)CC[C@]4(C)[C@H]3C(=O)C[C@]12C [alphaxalone, 5α-pregnan-3α-ol-11,20-dione, reference compound]
Tadpoles [1]; read-out: anesthetic EC50 (LoRR), alphaxalone alone, 60 minutes equilibration
  EC50: 1400 ± 300 nM
Tadpoles [1]; read-out: anesthetic EC50 of alphaxalone, in constant presence of […] 21-pTFDBzox-AP
  EC50: 920 ± 300 nM
Tadpoles [7]
  EC50: 1000 to 2000 nM

## CCOC(=O)c1cncn1[C@H](C)c1ccccc1 [etomidate]
α1β3 GABAAR [6]; 1 mM
  inhibition of photolabeling: no inhibition

## CC(=O)[C@H]1CC[C@H]2[C@@H]3CC[C@@H]4C[C@H](O)CC[C@]4(C)[C@H]3CC[C@]12C [pregnanolone, 5β-pregnan-3α-ol-20-one]
α1β3 GABAAR [6]
  IC50: 700 nM
  inhibition of photolabeling at high concentrations: 60%

## Picrotoxin [reference compound]
α1L264Tβ3γ2L receptors; 2 mM
  outward currents as % of maximal GABA-induced inward currents: about 40%

## pregnenolone sulfate
α1β3 GABAAR [6]; 100 μM
  inhibition of photolabeling: no inhibition
